Source: ChEMBL document CHEMBL4152320, “Discovery and development of novel salicylate synthase (MbtI) furanic inhibitors as antitubercular agents” (Eur J Med Chem, 2018)
≈ marks a conversion by molar mass, not a printed value. Calls of active or inactive are those of the source. The calls are words filed in the database; no cut-off is given here.

Key:
[1] = tested on: Mycobacterium tuberculosis; assay: Inhibition of Mycobacterium tuberculosis salicylate synthase expressed in Escherichia coli BL21(DE3) assessed as residual activity at 100 uM using chorismic acid as substrate in presence of NADH by l-lactic dehydrogenase enzyme coupled assay relative to control
[2] = Inhibition of Mycobacterium tuberculosis salicylate synthase expressed in Escherichia coli BL21(DE3) using chorismic acid as substrate in presence of NADH by l-lactic dehydrogenase enzyme coupled assay
Procedure, shortened: (§1)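 IC50 at subsaturating chorismic acid (50 µM) via LDH-coupled NADH assay, 37 °C, 50 mM HEPES pH 8.0, 10 mM MgCl2, 10-20 µM MbtI; activity at varied inhibitor fitted to A[I] = A[0]×(1−[I]/([I]+IC50)). Aggregation controls run with BSA or Triton X-100 added (line 8 BSA, line 11 Triton).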

[3] = tested on: Mycobacterium tuberculosis; assay: Antimycobacterial activity against Mycobacterium tuberculosis H37Rv; format: functional
Procedure, shortened: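 MIC99 vs M. tuberculosis H37Rv on solid medium. Single colony grown in 7H9 + 10% OADC at 37 °C to exponential phase (~10^8 CFU/mL), diluted to ~10^6 CFU/mL, about 1 µL streaked onto plates with two-fold serial compound dilutions; MIC = lowest concentration inhibiting growth; triplicate.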

[4] = Competitive inhibition of Mycobacterium tuberculosis salicylate synthase expressed in Escherichia coli BL21(DE3) using varying levels of chorismic acid as substrate in presence of NADH by l-lactic dehydrogenase enzyme coupled assay
Procedure, shortened: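 Ki by competitive-inhibition fit of MbtI activity across varied CHA (10-500 µM range used for kinetics) and inhibitor levels (0, 5, 10, 20, 50, 100 µM). Coupled lactate dehydrogenase assay at 37 °C: 50 mM HEPES pH 8.0, 0.2 mM NADH, 10 mM MgCl2, 3 U LDH, 10-20 µM MbtI; reactions started with CHA; triplicate.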

[5] = tested on: Mycobacterium tuberculosis; assay: Inhibition of Mycobacterium tuberculosis salicylate synthase expressed in Escherichia coli BL21(DE3) using chorismic acid as substrate in presence of Triton-X-100 by l-lactic dehydrogenase enzyme coupled assay; procedure, shortened: as §1
[6] = tested on: Mycobacterium tuberculosis; assay: Inhibition of Mycobacterium tuberculosis salicylate synthase expressed in Escherichia coli BL21(DE3) using chorismic acid as substrate in presence of BSA by l-lactic dehydrogenase enzyme coupled assay; procedure, shortened: as §1
[7] = tested on: Mycobacterium tuberculosis; assay: Inhibition of Mycobacterium tuberculosis salicylate synthase expressed in Escherichia coli BL21(DE3) using chorismic acid as substrate in presence of DTT by l-lactic dehydrogenase enzyme coupled assay
Procedure, shortened: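 IC50 with 100 µM DTT present, to probe cysteine reactivity; LDH-coupled assay at 37 °C with 50 µM chorismic acid, 50 mM HEPES pH 8.0, 0.2 mM NADH, 10 mM MgCl2, 10-20 µM MbtI; fitted to single-site IC50 equation.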

SMILES | Activity [1] | further results
O=C(O)c1ccc(-c2ccc3c(c2)COC3=O)o1 | 58% | 
NS(=O)(=O)c1ccc(-c2ccc(C(=O)O)o2)cc1 | 84.6% | 
CS(=O)(=O)c1ccc(-c2ccc(C(=O)O)o2)cc1 | 98.5% | 
N#Cc1ccc(-c2ccc(C(=O)O)o2)cc1 | 126% | 
COc1ccc(C(=O)O)cc1OCc1ccncc1 | 104% | 
O=C(O)c1ccc(-c2ccc3nonc3c2)o1 | 46.8% | 
COc1ccc([N+](=O)[O-])cc1S(=O)(=O)Nc1cccc(C(=O)O)c1 | 38.4% | IC50 [2]: 77.6 µM
Cc1nc(C(C)NC(=O)c2ccoc2)sc1C(=O)O (stereo unspecified) | 109% | 
O=C(O)c1ccc(-c2ccc(C(=O)O)o2)cc1 | 92.4% | 
O=C(O)c1ccc(-c2ccc([N+](=O)[O-])cc2Cl)o1 | 21.3% | IC50 [2]: 21.1 µM
O=C(O)c1ccc(-c2ccccc2)o1 | 102% | 
COC(=O)c1ccc(-c2ccc([N+](=O)[O-])cc2)o1 | 71.1% | 
Cc1cc(C(=O)O)c2ccc(F)cc2n1 | 101% | 
O=C(O)c1cccc(-c2ccc([N+](=O)[O-])cc2)c1 | 36.8% | 
O=C(O)c1ccc(-c2ccc(-c3nn[nH]n3)cc2)o1 | 104% | 
O=C(O)c1ccc(-c2ccc([N+](=O)[O-])cc2)o1 | 18.2% | MIC99 [3]: 156 µM (≈ 36.4 µg/mL); Ki [4]: 5.3 µM; inhibition [5]: Active; inhibition [6]: Active; inhibition [7]: Active
O=C(O)c1ccc([N+](=O)[O-])cc1Cl | 89.3% | 
O=C(O)c1ccc(-c2cccc([N+](=O)[O-])c2)o1 | 50.2% | 
O=C(O)c1ccc(-c2ccccc2[N+](=O)[O-])o1 | 55.1% | 
O=C(O)c1ccc(-c2ccccc2Cl)o1 | 92.4% | 
C/C=C(\Oc1cccc(C(=O)O)c1O)C(=O)O |  | IC50 [2]: 11.6 µM
O=C(O)c1ccc(-c2ccc(C(F)(F)F)cc2)o1 | 66.3% | 
O=C(O)c1ccc(-c2ccncc2)o1 | 45% | 
O=C(O)c1ccc(-c2ccc(O)cc2)o1 | 96.3% | 
